We go through nine molecules from paper PMC5033602 (Investigative Ophthalmology & Visual Science, 2016).

One series concerns ALOX5. The series can be described thus: RT-PCR, ALOX5 mRNA in ARPE-19. It is filed as cell-based, human. The note with it: H2O2 200, 400, 500, 600, 800 μM plus 10 ng/mL TNF-α, 8 hours, relative to 18S, duplicate wells. The method in brief:
(§1)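 Confluent ARPE-19 cells were starved in 0.5% serum for 8 h, then treated with H₂O₂ plus TNF-α. Total RNA was purified on silica columns, and 1 μg was reverse transcribed with SuperScript III. mRNA was measured by semiquantitative real-time RT-PCR with gene-specific primers and 18S primers as internal control.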

For series [1], the system named is ARPE-19 cells. The note with it: cited from earlier work.
For another series, the system named is 5-LOX. The series can be described thus: Immunoblot, 5-LOX protein in ARPE-19 lysates. It is filed as cell-based, human. The note with it: H2O2 plus 10 ng/mL TNF-α, 8 hours. The method, boiled down:
(§2)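 ARPE-19 cells (passages 27–40) were grown in DMEM/F-12 with 10% FBS at 37°C, 5% CO₂ to confluency and starved in 0.5% serum for 8 h. They were then exposed to graded H₂O₂ with 10 ng/mL TNF-α for 8 h. Total lysates were run on SDS-PAGE and immunoblotted, then stripped and reprobed for β-tubulin as loading control. Duplicate wells; each experiment at least twice.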
Background: In western blotting, separated proteins are transferred to a membrane and probed.

In series [2] the test system is ARPE-19 cells. The series can be described thus: Cell viability. The class given is cell-based, human. The method in brief:
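ARPE-19 cells (passages 27–40; DMEM/F-12, 10% FBS, 37°C, 5% CO₂) were plated at 2 × 10⁴ cells/well and grown to confluence (72 h). After 8 h starvation in 0.5% serum, cells received increasing H₂O₂ plus TNF-α (10 ng/mL), with or without test peptide, for 16 h. Relative live-cell numbers came from intracellular ATP luminescence; each point is the mean of duplicate wells.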

The subject of series [3] is ARPE-19 cells. The series can be described thus: Pyknotic nuclei counting. It is filed as cell-based, human. The note with it: 600 μM H2O2, 16 hours, Hoechst stain. The method, boiled down:
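ARPE-19 cells were serum-starved, then treated with 600 μM H₂O₂ and test peptide together for 16 h. Cells were fixed in methanol (15 min, RT) and stained with 5 μM Hoechst in PBS (15 min, RT). Five random fields per well were imaged, and pyknotic nuclei were counted as a percentage of total cells.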

Another series deals with PEDF-R. The experiment in a line: Immunoblot, PEDF-R protein in ARPE-19 lysates. It is filed as cell-based, human. The note with it: H2O2 plus 10 ng/mL TNF-α, 8 hours. The method in brief: as §2
For the next series, the system named is PNPLA2. The series can be described thus: RT-PCR, PNPLA2 mRNA in ARPE-19. It is filed as cell-based, human. The note with it: H2O2 200, 400, 500, 600, 800 μM plus 10 ng/mL TNF-α, 8 hours, relative to 18S, duplicate wells. The method in brief:
as §1

The test system of series [4] is primary pig RPE cells. The experiment in a line: Cell viability. It is filed as cell-based. The note with it: 50-250 μM H2O2, 10 ng/mL TNF-α. The method in brief:
(§3)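 Primary pig RPE cultures plated at 2 × 10⁴ cells/well (96-well) and grown to confluence (72 h), then exposed to H₂O₂ with TNF-α (10 ng/mL) and test peptide for the indicated time. Live cells were measured as intracellular ATP luminescence (CellTiter-Glo) and dead cells as dead-cell protease luminescence (CytoTox-Glo), with lysis reagent added for total-cell signal. Relative cell numbers are from duplicate wells.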

Series [5] deals with ARPE-19 cells. The series can be described thus: Cell death. The class given is cell-based, human. The note with it: for Number of dead cells under oxidative stress: H2O2 (600 μM for SCR comparison), dead cell protease activity. The method, boiled down: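 ARPE-19 cells (passages 27–40) grown in DMEM/F-12 with 10% FBS at 37°C, 5% CO₂, plated at 2 × 10⁴ cells/well (96-well) and cultured to confluency (72 h). Serum-starved 8 h in 0.5% serum, then exposed 16 h to H₂O₂ (600 μM for scrambled-control comparison) plus TNF-α (10 ng/mL) with test peptides. Dead-cell protease activity read by CytoTox-Glo; duplicate wells ± SD.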

In the next series the test system is PEDF. The note with it: peptides from Leu159-Met325 of PEDF-R; cited from earlier work.
Series [6] has as its system primary pig RPE cells. The series can be described thus: Cell death. The class given is cell-based. The note with it: pig primary RPE; H2O2/TNF-α. The method in brief: as §3
The test system of series [7] is ARPE-19 cells. The experiment in a line: Detection of reactive oxygen species. It is filed as cell-based, human. The note with it: increasing H2O2 with or without 10 ng/mL TNF-α. The method, boiled down:
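Confluent ARPE-19 cells in 96-well black plates were serum-starved (0.5% serum, 8 h), then given increasing H₂O₂ with or without 10 ng/mL TNF-α, plus test peptide. CellRox Green was added 30 min before the end point, and fluorescence was read at ex 485/em 520 nm. Triplicate wells per point; each experiment was run twice.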

In a further series the test system is PEDF-R (PNPLA2). The note with it: cited from earlier work.
A further series has as its system human recombinant 5-LOX. The series can be described thus: His-tag pull-down assay, 5-LOX and PEDF-R. The class given is binding. The note with it: 5-LOX 250 ng, PEDF-R ∼350 and 700 ng, 0.1 M sodium phosphate, 50 mM NaCl, 0.1% NP-40, 4°C, 2 hours, Ni-NTA, Western blot.

Read-outs that look alike come from different tables or passages of the source.

As to `OO` [H2O2], the “ALOX5 mRNA level” value with ALOX5 is on record as “remained unchanged”. Also, the “Death mechanism of ARPE-19 cells” value with ARPE-19 cells [1] (400 and 600 μM H2O2) was “apoptosis”; in the series with ARPE-19 cells [1] (H2O2 higher than 600 μM) it was “necrosis”; with ARPE-19 cells [1] (TNF-α (10 ng/mL) and 400 to 800 μM H2O2), “apoptotic mechanism via caspase activation”. The 5-LOX protein level entry with 5-LOX is given as “paralleled those for expression of their respective genes”. Also, the “Relative cell numbers with increasing H2O2” value in the series on ARPE-19 cells [2] (100-1000 μM H2O2, 10 ng/mL TNF-α, 16 hours) was “concentration-dependent decrease in cell numbers”; with primary pig RPE cells [4], “concentration-dependent decrease in cell numbers”. For the same molecule, the Pyknotic nuclei level result in the series with ARPE-19 cells [3] is “resulted in an increase”. Besides, the PEDF-R protein level entry in the series on PEDF-R is reported as “paralleled those for expression of their respective genes”. Moreover, in the series with PNPLA2, the “PNPLA2 mRNA level” value is “decreased the levels of PNPLA2”.

As for “E5b: PEDF-R peptide Ile^193-Leu^232, overlapping P1 (ICPQDSSTNIHELRVTNTSIQFNLRNLYRLSKALFPPEPL)”, the “Number of dead cells under oxidative stress” value in the series with ARPE-19 cells [5] is “decreased cell death of RPE cells undergoing oxidative stress”. In addition, the “Protection from oxidative stress-induced cell death (summary)” value in the series on ARPE-19 cells [5] (H2O2/TNF-α) was “protected ARPE-19 and pig primary RPE cells from oxidative stress–induced cell death in a specific and concentration-dependent fashion”; in the series with primary pig RPE cells [6], “protected ARPE-19 and pig primary RPE cells from oxidative stress–induced cell death in a specific and concentration-dependent fashion”. Moreover, the “Cell viability under oxidative stress” value in the series on ARPE-19 cells [2] (H2O2/TNF-α, ATP live cell biomarker, duplicate wells) is on record as “promoted cell viability”. Further, the Pyknotic nuclei level entry with ARPE-19 cells [3] is recorded as “resulted in a decrease of pyknotic nuclei level”. In addition, the PEDF-binding affinity entry in the series on PEDF is given as “retain the PEDF-binding affinity of PEDF-R”.

In the case of “H-KRLQFEPRNYPSLLSTALPNILFRRLGGKFQDMRELCVYL-OH [SCR]”, the “Number of dead cells under oxidative stress” value in the series on ARPE-19 cells [5] was “did not decrease the number of dead cells”.

Regarding TNF-α, the “ROS production, presence versus absence of TNF-α” value in the series on ARPE-19 cells [7] is “comparable under both conditions”.

B1: CGI-58: protein that stimulates PEDF-R (PNPLA2) activity (protein, UniProt Q8WTS1 2-349, looked up)
1-acylglycerol-3-phosphate …: AAEEEEVDSADTGERSGWLTGWLPTWCPTSISHLKEAEEKMLKCVPCTYKKEPVRISNGNKIWTLKFSHNISNKTPLVLLHGFGGGLGLWALNFGDLCTNRPVYAFDLLGFGRSSRPRFDSDAEEVENQFVESIEEWRCALGLDKMILLGHNLGGFLAAAYSLKYPSRVNHLILVEPWGFPERPDLADQDRPIPVWIRALGAALTPFNPLAGLRIAGPFGLSLVQRLRPDFKRKYSSMFEDDTVTEYIYHCNVQTPSGETAFKNMTIPYGWAKRPMLQRIGKMHPDIPVSVIFGARSCIDGNSGTSIQSLRPHSYVKTIAILGAGHYVYADQPEEFNQKVKEICDTVD
In the case of B1, in the series with PEDF-R (PNPLA2), the “Effect on PEDF-R (PNPLA2) enzyme activity” value (shortened to “Effect on PEDF-R”) is “stimulated”.

B2: G0S2: G(0)/G(1) switch gene 2, inhibits PEDF-R (PNPLA2) (protein, UniProt P27469 1-103, looked up)
G0/G1 switch protein 2: METVQELIPLAKEMMAQKRKGKMVKLYVLGSVLALFGVVLGLMETVCSPFTAARRLRDQEAAVAELQAALERQALQKQALQEKGKQQDTVLGGRALSNRQHAS
For the molecule B2, the “Effect on PEDF-R” value with PEDF-R (PNPLA2) is “inhibited”.

B3: perilipin 5: protein that inhibits PEDF-R (PNPLA2) activity (protein, UniProt Q00G26 1-463, looked up)
Perilipin-5: MSEEEAAQIPRSSVWEQDQQNVVQRVVALPLVRATCTAVCDVYSAAKDRHPLLGSACRLAENCVCGLTTRALDHAQPLLEHLQPQLATMNSLACRGLDKLEEKLPFLQQPSETVVTSAKDVVASSVTGVVDLARRGRRWSVELKRSVSHAVDVVLEKSEELVDHFLPMTEEELAALAAEAEGPEVGSVEDQRRQQGYFVRLGSLSARIRHLAYEHSVGKLRQSKHRAQDTLAQLQETLELIDHMQCGVTPTAPACPGKVHELWGEWGQRPPESRRRSQAELETLVLSRSLTQELQGTVEALESSVRGLPAGAQEKVAEVRRSVDALQTAFADARCFRDVPAAALAEGRGRVAHAHACVDELLELVVQAVPLPWLVGPFAPILVERPEPLPDLADLVDEVIGGPDPRWAHLDWPAQQRAWEAEHRDGSGNGDGDRMGVAGDICEQEPETPSCPVKHTLMPELDF
On to B3, for which, in the series on PEDF-R (PNPLA2), the “Effect on PEDF-R” value is reported as “inhibited”.

B4: PEDF: pigment epithelium-derived factor, stimulates PEDF-R (protein, UniProt P36955 20-418, looked up)
Pigment epithelium-derived …: QNPASPPEEGSPDPDSTGALVEEEDPFFKVPVNKLAAAVSNFGYDLYRVRSSTSPTTNVLLSPLSVATALSALSLGAEQRTESIIHRALYYDLISSPDIHGTYKELLDTVTAPQKNLKSASRIVFEKKLRIKSSFVAPLEKSYGTRPRVLTGNPRLDLQEINNWVQAQMKGKLARSTKEIPDEISILLLGVAHFKGQWVTKFDSRKTSLEDFYLDEERTVRVPMMSDPKAVLRYGLDSDLSCKIAQLPLTGSMSIIFFLPLKVTQNLTLIEESLTSEFIHDIDRELKTVQAVLTVPKLKLSYEGEVTKSLQEMKLQSLFDSPDFSKITGKPIKLTQVEHRAGFEWNEDGAGTTPSPGLQPAHLTFPLDYHLNQPFIFVLRDTDTGALLFIGKILDPRGP
For the molecule B4, the “Effect on PEDF-R” value with PEDF-R (PNPLA2) is “stimulated”.

B5: His6-tag-PEDF-R: human recombinant His6/Xpress-tagged PEDF-R made by cell-free in vitro protein synthesis (protein)
chain: MFPREKTWNISFAGCGFLGVYYVGVASCLREHAPFLVANATHIYGASAGALTATALVTGVCLGEAGAKFIEVSKEARKRFLGPLHPSFNLVKIIRSFLLKVLPADSHEHASGRLGISLTRVSDGENVIISHFNSKDELIQANVCSGFIPVYCGLIPPSLQGVRYVDGGISDNLPLYELKNTITVSPFSGESDICPQDSSTNIHELRVTNTSIQFNLRNLYRLSKALFPPEPLVLREMCKQGYRDGLRFLQRNGLLNRPNPLLALPPARPHGPEDKDQAVESAQAEDYSQLPGEDHILEHLPARLNEALLEACVEPTDLLTTLSNMLPVRLATAMMVPYTLPLESALSFTIRLLEWLPDVPEDIRWMKEQTGSICQYLVMRAKRKLGRHLPSRLPEQVELRRVQSLPSVPLSCAAYREALPGWMRNNLSLGDALAKWEECQRQLLLGLFCTNVAFPPEALRMRAPADPAPAPADPASPQHQLAGPAPLLSTPAPEARPVIGALGL
modifications: left off: His6, end not stated, kept | Xpress, end not stated, kept
As for B5, the “Bound 5-LOX in pull-down with His6-tag-PEDF-R” value is recorded as “proportional increase of bound 5-LOX” in the series on human recombinant 5-LOX and “via ionic interactions” with human recombinant 5-LOX (listed as His6/Xpress-tagged PEDF-R).
